Laboratory results published in paper PMC7293934 (Neuropharmacology, 2020).
“And” between values parts separate entries of the source, which are not always exact repeats. Equal values may be shown once. “Also recorded” adds a separate entry of the source. Read-outs that look alike come from different tables or passages of the source.

Tests used:
[1] = test system: hippocampal interneurons; conditions: ref Perszyk et al., 2016; cited from earlier work
[2] = test system: hippocampal CA1 pyramidal neurons; conditions: ref Perszyk et al., 2016; cited from earlier work
[3] = test system: NMDA receptor-mediated responses of STN neurons; conditions: ref Swanger et al., 2015; cited from earlier work
[4] = test system: recombinant GluN1/2A/2C; conditions: ref Bhattacharya et al., 2018; cited from earlier work
[5] = target: T1, GluN1/2D (Rattus norvegicus, UniProt P35439+Q62645); type: cell-based; conditions: for Increase in glutamate potency / Increase in glycine potency: 10 μM modulator; for Increase in glutamate potency: 50 μM glycine; for Increase in glycine potency: 100 μM glutamate; for Increase in potencies of co-agonists glutamate and glycine: summary statement
[6] = test system: native NMDA receptors expressed by STN neurons; type: cell-based, mouse
How it was run: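 Sagittal 300 μm slices containing STN were cut from P12–18 C57BL/6J mice of either sex. Recording was at 32°C in aCSF with 0.2 mM Mg2+, 20 μM DNQX and 10 μM gabazine, using a Cs-based internal with QX-314, at −40 mV. Internal capsule stimulation was given every 30–60 s during 5–10 min baseline, then 10–15 min vehicle (0.01% DMSO) or 10 μM test compound, then 400 μM DL-APV. Charge transfer was taken as EPSC area.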

[7] = test system: native NMDA receptors expressed by hippocampal interneurons; type: cell-based, mouse
How it was run: (§1)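 Transverse 300 μm ventral hippocampal slices were cut from P12–18 C57BL/6J mice. Recording was at 32°C in aCSF with 0.2 mM Mg2+, 20 μM DNQX and 10 μM gabazine, using a Cs-based internal. Visually identified CA1 stratum radiatum/lacunosum moleculare interneurons or CA1 pyramidal neurons were held at +40 mV, with Schaffer collateral stimulation every 30–60 s. Sequence was baseline 5–10 min, 10 μM test compound 10–15 min, then 400 μM DL-APV.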

[8] = test system: native NMDA receptors expressed by hippocampal CA1 pyramidal neurons; type: cell-based, mouse
How it was run: as §1

[9] = test system: native NMDA receptors expressed by STN neurons; type: cell-based, mouse; conditions: APV 400 μM superfusion
[10] = test system: AMPA (GluA1–4) receptors; test: Two-electrode voltage-clamp electrophysiology, selectivity over AMPA receptors; type: cell-based; conditions: 10 μM PTC-174; activated by 30 μM kainate
How it was run: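 GluA1–4 AMPA receptors were expressed from cRNA in Xenopus oocytes. Two-electrode voltage clamp was at −40 mV and 21–23°C in Ba2+-containing solution, pH 7.4. Currents were evoked by 30 μM kainate with and without 10 μM test compound (DMSO <0.1%). Responses were normalized to control without test compound, from 5–8 oocytes.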

[11] = target: GluN1/2BC1/2DC2 (triheteromeric GluN1/2B/2D) (Rattus norvegicus, UniProt P35439+Q00960+Q62645); type: cell-based; conditions: Hill slope of PTC-174 concentration-response
[12] = target: GluN1/2CC1/2CC2-NK (Rattus norvegicus, UniProt P35439+Q00961, N612K); type: cell-based; conditions: for EC50: EC50, 100 μM glutamate + 50 μM glycine; for nH: Hill slope
GluN1/2CC1/2CC2-NK, sequence (Q00961 20-836 N612K, other chains not shown): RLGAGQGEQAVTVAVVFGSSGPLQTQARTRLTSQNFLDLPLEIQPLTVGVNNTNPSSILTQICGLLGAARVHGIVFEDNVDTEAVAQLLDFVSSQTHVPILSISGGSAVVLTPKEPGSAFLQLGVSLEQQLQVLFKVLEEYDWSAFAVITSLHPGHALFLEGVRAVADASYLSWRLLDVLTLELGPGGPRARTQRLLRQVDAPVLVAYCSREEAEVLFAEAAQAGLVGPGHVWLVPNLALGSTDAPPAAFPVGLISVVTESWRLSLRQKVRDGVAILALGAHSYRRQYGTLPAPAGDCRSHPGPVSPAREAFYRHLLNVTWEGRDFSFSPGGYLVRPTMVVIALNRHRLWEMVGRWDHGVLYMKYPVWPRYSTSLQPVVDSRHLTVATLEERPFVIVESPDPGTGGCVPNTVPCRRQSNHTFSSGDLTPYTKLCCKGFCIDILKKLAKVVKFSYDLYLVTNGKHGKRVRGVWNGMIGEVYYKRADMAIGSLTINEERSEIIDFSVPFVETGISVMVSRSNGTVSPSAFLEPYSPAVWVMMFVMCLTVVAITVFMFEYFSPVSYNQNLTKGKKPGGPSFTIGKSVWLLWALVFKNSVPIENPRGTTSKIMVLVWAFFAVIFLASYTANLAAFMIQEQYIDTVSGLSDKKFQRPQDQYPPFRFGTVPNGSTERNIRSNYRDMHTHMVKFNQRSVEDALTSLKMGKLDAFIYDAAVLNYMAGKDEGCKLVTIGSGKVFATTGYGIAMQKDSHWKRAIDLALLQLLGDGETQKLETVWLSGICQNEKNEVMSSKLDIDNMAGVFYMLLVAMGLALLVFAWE

[13] = target: T2, GluN1/2C (Rattus norvegicus, UniProt P35439+Q00961); type: cell-based
T2 sequence (Q00961 20-1237, other chains not shown): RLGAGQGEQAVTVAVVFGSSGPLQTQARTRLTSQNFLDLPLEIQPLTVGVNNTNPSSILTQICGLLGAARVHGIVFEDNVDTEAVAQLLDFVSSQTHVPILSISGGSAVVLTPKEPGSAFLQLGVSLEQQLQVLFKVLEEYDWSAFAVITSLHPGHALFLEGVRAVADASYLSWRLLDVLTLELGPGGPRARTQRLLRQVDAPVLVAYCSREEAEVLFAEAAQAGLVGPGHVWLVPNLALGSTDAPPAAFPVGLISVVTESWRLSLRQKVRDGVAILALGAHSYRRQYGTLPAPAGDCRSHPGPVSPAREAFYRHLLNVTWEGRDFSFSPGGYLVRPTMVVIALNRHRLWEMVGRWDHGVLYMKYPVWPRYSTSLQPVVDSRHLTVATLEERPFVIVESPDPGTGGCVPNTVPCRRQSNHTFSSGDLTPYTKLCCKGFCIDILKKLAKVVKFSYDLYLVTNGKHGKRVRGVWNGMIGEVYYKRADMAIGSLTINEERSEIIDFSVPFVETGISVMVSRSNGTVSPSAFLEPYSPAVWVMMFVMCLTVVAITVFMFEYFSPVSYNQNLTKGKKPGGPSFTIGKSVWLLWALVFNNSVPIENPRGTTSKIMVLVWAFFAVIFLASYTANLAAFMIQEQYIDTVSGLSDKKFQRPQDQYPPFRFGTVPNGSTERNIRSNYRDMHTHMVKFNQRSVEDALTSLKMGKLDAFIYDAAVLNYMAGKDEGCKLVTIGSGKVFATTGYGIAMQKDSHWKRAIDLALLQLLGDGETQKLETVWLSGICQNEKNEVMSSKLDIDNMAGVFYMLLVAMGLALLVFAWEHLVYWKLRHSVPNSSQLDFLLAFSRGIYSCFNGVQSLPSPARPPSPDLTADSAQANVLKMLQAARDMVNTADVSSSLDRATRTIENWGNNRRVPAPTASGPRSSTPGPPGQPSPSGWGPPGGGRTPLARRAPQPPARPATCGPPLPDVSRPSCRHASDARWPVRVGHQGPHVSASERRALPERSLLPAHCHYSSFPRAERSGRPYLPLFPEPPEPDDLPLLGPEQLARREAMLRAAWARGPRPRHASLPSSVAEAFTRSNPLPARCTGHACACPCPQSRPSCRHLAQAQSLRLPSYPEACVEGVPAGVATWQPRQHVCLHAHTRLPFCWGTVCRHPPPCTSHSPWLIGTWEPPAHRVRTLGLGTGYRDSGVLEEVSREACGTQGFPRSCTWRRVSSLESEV

[14] = target: GluN1/2A (Rattus norvegicus, UniProt P35439+Q00959); type: cell-based
GluN1/2A (Rattus norvegicus, UniProt P35439+Q00959), sequence (Q00959 23-1464, other chains not shown): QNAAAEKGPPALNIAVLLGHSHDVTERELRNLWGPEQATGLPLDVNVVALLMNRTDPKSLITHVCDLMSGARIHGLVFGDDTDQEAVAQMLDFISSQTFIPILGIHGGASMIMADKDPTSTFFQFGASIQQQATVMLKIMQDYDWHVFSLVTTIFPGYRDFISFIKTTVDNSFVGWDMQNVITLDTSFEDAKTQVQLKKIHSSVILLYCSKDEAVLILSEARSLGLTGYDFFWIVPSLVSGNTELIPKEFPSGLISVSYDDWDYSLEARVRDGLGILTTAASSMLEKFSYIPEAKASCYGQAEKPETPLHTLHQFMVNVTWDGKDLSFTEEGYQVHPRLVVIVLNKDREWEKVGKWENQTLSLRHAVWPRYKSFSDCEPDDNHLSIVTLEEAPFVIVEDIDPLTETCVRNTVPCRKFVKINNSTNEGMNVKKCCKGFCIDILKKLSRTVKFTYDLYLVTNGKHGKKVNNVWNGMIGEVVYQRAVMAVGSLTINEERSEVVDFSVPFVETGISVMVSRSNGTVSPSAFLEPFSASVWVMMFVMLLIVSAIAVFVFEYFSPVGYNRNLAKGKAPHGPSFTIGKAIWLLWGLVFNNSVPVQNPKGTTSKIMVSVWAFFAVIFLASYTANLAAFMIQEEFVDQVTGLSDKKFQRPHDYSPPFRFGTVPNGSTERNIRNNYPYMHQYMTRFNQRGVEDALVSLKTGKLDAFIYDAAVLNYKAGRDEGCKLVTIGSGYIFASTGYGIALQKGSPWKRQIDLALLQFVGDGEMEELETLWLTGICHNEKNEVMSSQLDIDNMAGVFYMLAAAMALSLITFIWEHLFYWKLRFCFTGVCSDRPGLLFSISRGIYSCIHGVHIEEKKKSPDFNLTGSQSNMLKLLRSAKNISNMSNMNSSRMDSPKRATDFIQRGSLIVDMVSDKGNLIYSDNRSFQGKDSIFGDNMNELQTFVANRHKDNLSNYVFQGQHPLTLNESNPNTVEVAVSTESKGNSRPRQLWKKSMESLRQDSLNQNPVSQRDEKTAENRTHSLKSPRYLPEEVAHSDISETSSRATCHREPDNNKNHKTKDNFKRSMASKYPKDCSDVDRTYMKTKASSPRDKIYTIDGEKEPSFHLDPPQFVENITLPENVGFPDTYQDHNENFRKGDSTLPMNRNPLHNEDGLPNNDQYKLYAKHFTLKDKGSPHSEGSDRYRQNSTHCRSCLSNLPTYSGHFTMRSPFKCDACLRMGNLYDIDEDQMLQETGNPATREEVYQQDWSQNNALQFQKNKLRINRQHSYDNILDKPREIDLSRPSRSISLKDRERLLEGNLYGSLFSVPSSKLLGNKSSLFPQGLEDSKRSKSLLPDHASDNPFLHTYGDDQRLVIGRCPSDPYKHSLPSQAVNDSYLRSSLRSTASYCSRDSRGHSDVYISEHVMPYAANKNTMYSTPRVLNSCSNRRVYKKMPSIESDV
How it was run: (§2)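 Rat GluN1 with GluN2A or GluN2B was expressed from cRNA in Xenopus oocytes. Oocytes were used 2–4 days later and preinjected with 50 mM BAPTA 10–30 min before recording. Two-electrode voltage clamp was at −40 mV and 21–23°C in Ba2+-containing solution, pH 7.4. […] Responses as % of agonist alone were Hill-fitted for EC50, nH and maximal modulation. At least 4 oocytes from ≥2 frogs were used.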

[15] = CNS exposure after systemic administration; type: in vivo; conditions: no data shown
[16] = target: GluN1/2B (Rattus norvegicus, UniProt P35439+Q00960); type: cell-based
How it was run: as §2

[17] = target: T1, GluN1/2D; test: Fast-application whole-cell patch-clamp electrophysiology, HEK293 cells; type: cell-based; conditions: 10 μM glycine
How it was run: (§3)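 HEK293 cells on poly-D-lysine coverslips in DMEM with 10% dialyzed FBS were calcium-phosphate transfected with GFP, GluN1 and GluN2 cDNAs (1:1:1), with 200 μM D,L-APV and 200 μM 7-chlorokynurenic acid in the medium. About 24 h later, whole-cell recordings were made at 20°C and −60 mV on lifted cells using piezo-driven theta-glass exchange. Cells were accepted at <1000 pA and <10 MΩ series resistance.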

[18] = target: GluN1/2AC1/2BC2 (triheteromeric GluN1/2A/2B) (Rattus norvegicus, UniProt P35439+Q00959+Q00960); type: cell-based
GluN1/2AC1/2BC2 (triheteromeric GluN1/2A/2B), sequence (Q00959 23-1464, other chains not shown): as above

[19] = target: GluN1/2AC1/2CC2-NK (triheteromeric GluN1/2A/2C) (Rattus norvegicus, UniProt P35439+Q00959+Q00961, N612K); type: cell-based; conditions: Hill slope; in the presence of 1 mM Mg2+
[20] = target: T2, GluN1/2C; test: Fast-application whole-cell patch-clamp electrophysiology, HEK293 cells; type: cell-based; conditions: 10 μM PTC-174 continuous; 3–5 ms 1 mM glutamate; 10 μM glycine
How it was run: as §3

[21] = test system: kainate (GluK1–2) receptors; type: cell-based; conditions: 10 μM PTC-174; activated by 100 μM glutamate; concanavalin A pre-incubation
How it was run: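 Oocytes expressing GluK1 or GluK2 were incubated 10 min in 1 mg/ml concanavalin A in recording solution. They were then clamped at −40 mV at 21–23°C in Ba2+-containing solution, pH 7.4. […] Responses were normalized to control without test compound, from 5–8 oocytes.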

[22] = test system: GluN1/2A; conditions: read-out: glycine EC50; in the absence of PTC-174; ref Yi et al. 2016; cited from earlier work
[23] = 10 μM PTC-174, 10 μM glutamate + 1 μM glycine
[24] = 100 μM glutamate + 50 μM glycine
[25] = Hill slope of PTC-174 concentration-response
[26] = relative to the response activated by glutamate + glycine + PTC-174
[27] = control (no modulator), continuous 50 μM glycine

In the case of COc1ccc(OCC2c3cc(OC)c(OC)cc3CCN2C(=O)c2cccc(Cl)c2)cc1 (single isomer, unassigned; (+)) [(+)-CIQ, (3-Chlorophenyl){6,7-dimethoxy-1-[(4-methoxyphenoxy)methyl]-3,4-dihydro-2(1H)-isoquinolinyl}methanone], the “Effect on EPSC decay time” value [1] is given as “did not affect the EPSC decay time”, the “Effect on NMDA receptor-mediated EPSCs” value [2] is given as “no effect on NMDA receptor-mediated EPSCs” and the “Effect on NMDA receptor-mediated responses of STN neurons” value [3] is given as “potentiate”. For the same compound, the “Efficacy relative to GluN1/2C” value [4] was “nearly as efficacious at recombinant GluN1/2A/2C as at GluN1/2C”, the “Increase in glutamate potency” value [5] was “no effect on glutamate potency” and the “Increase in glycine potency” value [5] was “no significant effect on glycine potency”. For the same compound, the “Increase in potencies of co-agonists glutamate and glycine” value (shortened to “Increase in potencies”) [5] was “no effect on agonist potencies”.
For NC(CCCP(=O)(O)O)C(=O)O (stereo not drawn) [APV, 2-Amino-5-phosphonovalerate, reference compound], the “Effect on NMDA receptor-mediated EPSCs” value ([6]; APV 400 μM superfusion) was “completely blocked the NMDA receptor-mediated EPSCs”, the “Effect on NMDA receptor-mediated EPSCs” value ([7]; APV 400 μM superfusion) was “completely blocked the NMDA receptor-mediated EPSCs” and the “Effect on NMDA receptor-mediated EPSCs” value ([8]; APV 400 μM superfusion) was “completely blocked the NMDA receptor-mediated EPSCs”. For the same compound, the “Effect on NMDA-evoked current” value [9] was “eliminated; also recorded: completely blocked the response to NMDA”.
For CC(C)(C)c1ccc(-c2nc3n(c(=O)c2C#N)CCCS3)cn1 [PTC-174, 8-(6-(tert-butyl)pyridin-3-yl)-6-oxo-3,4-dihydro-2H,6H-pyrimido[2,1-b][1,3]thiazine-7-carbonitrile], the Charge transfer ([6]; 10 μM PTC-174, −40 mV, baseline 12.9 ± 1.4) was 15.9 ± 2.4 pA·S, the τfast ([6]; 10 μM PTC-174, −40 mV, baseline 49.6 ± 5.5) was 69.3 ± 10.1 ms and the “τw (weighted EPSC decay time constant)” value ([6]; 10 μM PTC-174, −40 mV, baseline 111.0 ± 7.1) was 166.7 ± 21.3 ms and 166.7 ± 2.1 ms. The τslow ([6]; 10 μM PTC-174, −40 mV, baseline 226.2 ± 21.8) was 397.7 ± 131.5 ms, the “Effect on current responses” value [10] was “did not affect current responses” and the τfast ([7]; 10 μM PTC-174, +40 mV, baseline 113.7 ± 27.2) was 147.3 ± 46.5 ms. For the same compound, the Peak amplitude ([7]; 10 μM PTC-174, +40 mV, baseline 132.6 ± 20.1) was 157 ± 23 pA and 156.6 ± 23.3 pA, the “τw (weighted EPSC decay time constant)” value ([7]; 10 μM PTC-174, +40 mV, baseline 191.6 ± 6.6) was 292.0 ± 41.8 ms and the τslow ([7]; 10 μM PTC-174, +40 mV, baseline 321.4 ± 36.0) was 522.4 ± 154.9 ms. The nH [11] was 1.0, the EC50 ([12]; in the presence of 1 mM Mg2+) was 4.5 ± 0.2 µM and the EC50 ([12]; without Mg2+) was 5 ± 0.5 µM. The nH ([12]; in the presence of 1 mM Mg2+) was 1.2, the nH ([12]; without Mg2+) was 1.4 and the “Potentiation of responses at low glycine” value [13, 23] was ~ 10 fold. For the same compound, the “Increase in glycine potency” value ([13]; 10 μM modulator, 100 μM glutamate) was 4.7 fold, the “Maximal modulation (% control)” value [13, 24] was 1095 ± 29 % control and the nH [13, 25] was 1.2. For the same compound, the “Maximal potentiation of current responses” value (“Maximal potentiation” for short) ([13]; maximal glutamate plus glycine) was > 10 fold, the “Current response to glutamate only + PTC-174” value [13, 26] was 1.5% ± 0.1 and the “Current response to glycine only + PTC-174” value [13, 26] was 4.0% ± 0.9. For the same compound, the “Increase in potencies” value ([13]; summary statement) was 2- to 5 fold, the “Potentiation of responses at low glycine” value [14, 23] was 1.6 fold and the “Maximal modulation (% control)” value ([14]; 100 μM glutamate + 50 μM glycine, control = response without PTC-174, inhibition) was 39 ± 4 % control. The nH [14, 25] was −1.1, the “Effect on current responses (in words)” value ([14]; maximal glutamate plus glycine) was “concentration-dependent partial inhibition; also recorded: partial antagonist” and the τfast ([8]; 10 μM PTC-174, +40 mV, baseline 56.0 ± 3.3) was 64.3 ± 9.3 ms. The “τw (weighted EPSC decay time constant)” value ([8]; 10 μM PTC-174, +40 mV, baseline 150.1 ± 10.0) was 187.3 ± 20.0 ms, the τslow ([8]; 10 μM PTC-174, +40 mV, baseline 382.5 ± 38.8) was 416.1 ± 36.9 ms and the CNS exposure [15] was “readily achieves CNS exposure after systemic administration”. For the same compound, the “Potentiation of responses at low glycine” value [16, 23] was 1.8 fold, the “Maximal modulation (% control)” value [16, 24] was 180 ± 4 % control and the nH [16, 25] was 1.3. For the same compound, the “Maximal potentiation” value ([16]; maximal glutamate plus glycine) was 1.8 fold, the “Enhancement of peak responses” value ([17]; 10 μM PTC-174 continuous, 3–5 ms 1 mM glutamate) was 5.3 fold and the “Potentiation of response to 2 second glutamate application” value ([17]; 10 μM PTC-174 present before and during 1 mM glutamate exposure) was 6.3 fold. For the same compound, the EC50 [18] was 19.7 ± 1.5 µM, the nH [18, 25] was −1.0 and the “Effect on current responses (in words)” value ([18]; maximal glutamate plus glycine) was “partial inhibition; also recorded: partial antagonist”. The nH [19] was 1.2, the “Enhancement of peak responses” value [20] was 3.7 fold and the “Potentiation of responses at low glycine” value [5, 23] was ~ 10 fold. For the same compound, the “Increase in glutamate potency” value [5] was 2.5 fold, the “Increase in glycine potency” value [5] was 4.8 fold and the “Maximal modulation (% control)” value [5, 24] was 1265 ± 67 % control. The nH [5, 25] was 1.2, the “Maximal potentiation” value ([5]; maximal glutamate plus glycine) was > 10 fold and 13 fold and the “Increase in potencies” value [5] was 2- to 5 fold. The “Effect on current responses” value [21] was “did not affect current responses”.
With N[C@@H](CCC(=O)O)C(=O)O [glutamate, reference compound] the “nH (glutamate)” value [13, 27] was 1.3 and the “nH (glutamate)” value [5, 27] was 1.7 and 1.5.
For NCC(=O)O [glycine], the EC50 [22] is listed as 1.1 µM.
